This note sets out measurements from ChEMBL document CHEMBL4265954, “Discovery of potent liver-selective stearoyl-CoA desaturase-1 (SCD1) inhibitors, thiazole-4-acetic acid derivatives, for the treatment of diabetes, hepatic steatosis, and obesity” (Eur J Med Chem, 2018).

One data set addresses T1, Stearoyl-CoA desaturase (Homo sapiens, UniProt O00767).
T1 sequence (O00767 whole entry): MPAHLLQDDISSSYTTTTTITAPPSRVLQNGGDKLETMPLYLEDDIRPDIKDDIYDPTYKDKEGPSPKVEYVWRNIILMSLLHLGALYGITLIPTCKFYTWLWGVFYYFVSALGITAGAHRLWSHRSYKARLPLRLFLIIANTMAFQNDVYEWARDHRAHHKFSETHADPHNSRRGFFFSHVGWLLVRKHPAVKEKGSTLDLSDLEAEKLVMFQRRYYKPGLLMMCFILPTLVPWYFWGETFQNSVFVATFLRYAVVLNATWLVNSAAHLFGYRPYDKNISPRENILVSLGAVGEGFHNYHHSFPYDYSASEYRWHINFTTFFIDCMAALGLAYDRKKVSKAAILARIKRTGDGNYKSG
As to the kind of experiment: Inhibition of recombinant human SCD1 expressed in baculovirus expression system assessed as reduction in [3H]H2O production using stearoyl [9,10-3H]CoA as substrate in presence of NADH incubated for 30 mins by scintillation counting method. Put shortly:
(§1)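 Desaturation of [9,10-3H]stearoyl-CoA measured as released [3H]H2O. Water was separated from charcoal-adsorbed substrate by filtration and counted by scintillation. Remaining activity = (compound − background)/(control − background). DMSO wells served as control and pre-stopped wells as background. IC50 was interpolated from the two points bracketing 50%.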

In another data set the target is T2, Acyl-CoA desaturase 1 (Mus musculus, UniProt P13516).
T2 sequence (P13516 whole entry): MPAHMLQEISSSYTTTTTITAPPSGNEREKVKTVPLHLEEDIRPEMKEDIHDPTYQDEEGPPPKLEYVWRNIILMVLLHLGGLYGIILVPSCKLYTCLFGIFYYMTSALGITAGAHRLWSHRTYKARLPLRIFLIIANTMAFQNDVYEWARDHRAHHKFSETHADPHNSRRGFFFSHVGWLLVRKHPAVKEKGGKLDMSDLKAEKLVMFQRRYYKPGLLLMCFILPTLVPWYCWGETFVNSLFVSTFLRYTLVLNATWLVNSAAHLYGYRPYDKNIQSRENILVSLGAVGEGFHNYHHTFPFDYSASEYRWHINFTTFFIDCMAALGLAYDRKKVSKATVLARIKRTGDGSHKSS
The data set can be described thus: Inhibition of mouse liver microsome SCD assessed as reduction in [3H]H2O production using stearoyl [9,10-3H]CoA as substrate in presence of NADH incubated for 30 mins by scintillation counting method. The data set is classed as microsomes. Summed up:
as §1

The target in data set [1] is Acyl-CoA (8-3)-desaturase (Homo sapiens, UniProt O60427). The data set can be described thus: Inhibition of delta-5 fatty acid desaturase (unknown origin).
Acyl-CoA (8-3)-desaturase, sequence (O60427 whole entry): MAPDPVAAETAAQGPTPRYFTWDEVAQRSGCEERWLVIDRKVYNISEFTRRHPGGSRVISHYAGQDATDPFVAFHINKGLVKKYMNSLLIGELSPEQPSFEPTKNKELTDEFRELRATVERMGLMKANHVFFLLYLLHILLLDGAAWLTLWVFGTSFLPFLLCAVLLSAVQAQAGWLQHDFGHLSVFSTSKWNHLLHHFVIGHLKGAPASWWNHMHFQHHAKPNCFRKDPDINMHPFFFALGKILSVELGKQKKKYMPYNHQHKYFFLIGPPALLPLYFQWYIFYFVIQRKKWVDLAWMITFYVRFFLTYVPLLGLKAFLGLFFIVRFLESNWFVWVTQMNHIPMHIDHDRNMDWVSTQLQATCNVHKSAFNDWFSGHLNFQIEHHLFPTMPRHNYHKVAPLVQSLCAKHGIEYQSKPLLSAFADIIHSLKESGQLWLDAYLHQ
Data set [2] can be described thus: Solubility of the compound in PBS at pH 7.2. The data set is classed as physicochemical.
Data set [3] is described as follows: Apparent permeability of the compound in human Caco2 cells. It counts as ADME, cell-based. The following applies: Caco-2.
Data set [4] relates to Mus musculus. As to the kind of experiment: Ex vivo inhibition of SCD1 in C57BL/6J mouse liver assessed as residual activity at 0.1 mg/kg, po treated for 6 hrs followed by incubation with [14C]stearoyl-CoA substrate for 10 mins by TLC assay relative to control. The data set is classed as functional. Put shortly: (§2)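 Male 6-week-old C57BL/6J mice dosed orally as a suspension in 0.5% methylcellulose. Liver or eyelid was taken 6 or 24 h later and homogenized in 100 mM Tris-HCl pH 7.4 with 0.25 M sucrose. S9 was obtained at 10,000 × g, 4 °C. S9 was incubated with [14C]stearoyl-CoA, NADH, MgCl2 and cytochrome b5 at room temperature, 10 min for liver and 30 min for eyelid. Lipids were saponified and run on AgNO3 TLC to quantify stearate and oleate. Result is % of vehicle control.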

Data set [5] concerns Mus musculus. The data set can be described thus: Ex vivo inhibition of SCD1 in C57BL/6J mouse liver assessed as residual activity at 1 mg/kg, po treated for 6 hrs followed by incubation with [14C]stearoyl-CoA substrate for 10 mins by TLC assay relative to control. The data set is classed as functional. Put shortly:
as §2

Data set [6] concerns Mus musculus. As to the kind of experiment: Ex vivo inhibition of SCD1 in C57BL/6J mouse liver assessed as residual activity at 10 mg/kg, po treated for 6 hrs followed by incubation with [14C]stearoyl-CoA substrate for 10 mins by TLC assay relative to control. The data set is classed as functional. Put shortly:
as §2

The subject of data set [7] is Mus musculus. As to the kind of experiment: Ex vivo inhibition of SCD1 in C57BL/6J mouse eyelid assessed as residual activity at 0.1 mg/kg, po treated for 6 hrs followed by incubation with [14C]stearoyl-CoA substrate for 30 mins by TLC assay relative to control. It counts as organism-based. Summed up:
as §2

The test system of data set [8] is Mus musculus. As to the kind of experiment: Ex vivo inhibition of SCD1 in C57BL/6J mouse eyelid assessed as residual activity at 1 mg/kg, po treated for 6 hrs followed by incubation with [14C]stearoyl-CoA substrate for 30 mins by TLC assay relative to control. It counts as organism-based. Summed up:
as §2

Data set [9] concerns Mus musculus. As to the kind of experiment: Ex vivo inhibition of SCD1 in C57BL/6J mouse eyelid assessed as residual activity at 10 mg/kg, po treated for 6 hrs followed by incubation with [14C]stearoyl-CoA substrate for 30 mins by TLC assay relative to control. The data set is classed as organism-based. Summed up: as §2
The subject of data set [10] is Mus musculus. As to the kind of experiment: Ex vivo inhibition of SCD1 in C57BL/6J mouse liver assessed as residual activity at 0.1 mg/kg, po treated for 24 hrs followed by incubation with [14C]stearoyl-CoA substrate for 10 mins by TLC assay relative to control. The data set is classed as functional. Summed up: as §2
Data set [11] concerns Mus musculus. As to the kind of experiment: Ex vivo inhibition of SCD1 in C57BL/6J mouse liver assessed as residual activity at 1 mg/kg, po treated for 24 hrs followed by incubation with [14C]stearoyl-CoA substrate for 10 mins by TLC assay relative to control. The data set is classed as functional. Put shortly:
as §2

In data set [12] the test system is Mus musculus. The data set can be described thus: Ex vivo inhibition of SCD1 in C57BL/6J mouse liver assessed as residual activity at 10 mg/kg, po treated for 24 hrs followed by incubation with [14C]stearoyl-CoA substrate for 10 mins by TLC assay relative to control. The data set is classed as functional. Summed up: as §2
Data set [13] concerns Mus musculus. The data set can be described thus: Ex vivo inhibition of SCD1 in C57BL/6J mouse eyelid assessed as residual activity at 0.1 mg/kg, po treated for 24 hrs followed by incubation with [14C]stearoyl-CoA substrate for 30 mins by TLC assay relative to control. It counts as organism-based. Put shortly:
as §2

Data set [14] deals with Mus musculus. The data set can be described thus: Ex vivo inhibition of SCD1 in C57BL/6J mouse eyelid assessed as residual activity at 1 mg/kg, po treated for 24 hrs followed by incubation with [14C]stearoyl-CoA substrate for 30 mins by TLC assay relative to control. The data set is classed as organism-based. Put shortly: as §2
Data set [15] has as its system Mus musculus. As to the kind of experiment: Ex vivo inhibition of SCD1 in C57BL/6J mouse eyelid assessed as residual activity at 10 mg/kg, po treated for 24 hrs followed by incubation with [14C]stearoyl-CoA substrate for 30 mins by TLC assay relative to control. The data set is classed as organism-based. Put shortly: as §2
Data set [16] has as its system Mus musculus. As to the kind of experiment: Ex vivo inhibition of SCD1 in C57BL/6J mouse eyelid assessed as residual activity at 100 mg/kg, po treated for 24 hrs followed by incubation with [14C]stearoyl-CoA substrate for 30 mins by TLC assay relative to control. It counts as organism-based. Put shortly: as §2
Data set [17] relates to Mus musculus. The data set can be described thus: Ex vivo inhibition of SCD1 in C57BL/6J mouse liver treated orally for 6 hrs followed by incubation with [14C]stearoyl-CoA substrate for 10 mins by TLC assay. It counts as functional, organism-based. Summed up: as §2
Data set [18] deals with Mus musculus. As to the kind of experiment: Ex vivo inhibition of SCD1 in C57BL/6J mouse eyelid treated orally for 6 hrs followed by incubation with [14C]stearoyl-CoA substrate for 30 mins by TLC assay. As to conditions: po. It counts as organism-based. Put shortly:
as §2

Data set [19] can be described thus: AUC (0 to infinity) in C57BL/6J mouse at 10 mg/kg, po. It counts as ADME, organism-based. Set-up: dose 10 mg/kg, time infinity, route oral. As to conditions: in vivo.
Data set [20] can be described thus: Oral bioavailability in C57BL/6J mouse at 10 mg/kg. The data set is classed as ADME, organism-based. The following applies: in vivo. Put shortly: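 Two male C57BL/6J mice per route, 10 mg/kg po and 1 mg/kg iv. Plasma concentration–time profiles gave Cmax, tmax, terminal half-life and AUC0-inf. Bioavailability was derived from the po and iv data.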
The subject of data set [21] is Mus musculus. As to the kind of experiment: Antiobesity activity in high fat diet fed C57BL/6J mouse assessed as reduction in diet-induced body weight gain at 10 mg/kg, po administered as diet mixture for 43 days relative to control. It counts as functional. Put shortly: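 C57BL/6J mice, individually housed, fed HFD for one month, then given HFD admixed with drug (0.0040% for 3 mg/kg/day, 0.0133% for 10 mg/kg/day) for 43 days, from 10 to 16 weeks of age. Chow-fed normal group as control. Body weight measured every 3–4 days. Mean ± SD, n=5–8. Dunnett's test versus HFD control.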

Converted amounts (≈) assume the structure as drawn. The source made the active and inactive calls. No cut-off for these calls is given here.

For `Cc1csc(NC(=O)c2ccc(CNc3ccccc3C)cc2)n1`, the IC50 is 6.4 nM at Stearoyl-CoA desaturase, 3.8 nM at Acyl-CoA desaturase 1 and greater than 30000 nM in [1]. The amount in solution in data set [2] (solubility) came to 2.4 µM (≈ 0.81 µg/mL). For the same compound, in data set [3], the Papp came to 12.7 ×10⁻⁶ cm/s. Further, the Activity with Mus musculus [4] is given as 58%; with Mus musculus [5], 24%; in the data set with Mus musculus [6], 22%; in the data set with Mus musculus [7], 144%; in the data set with Mus musculus [8], 41%; in the data set with Mus musculus [9], -2%. For the same compound, the Activity with Mus musculus [10] came out at 105%; in the data set with Mus musculus [11] it was 120%; in the data set on Mus musculus [12], 109%; with Mus musculus [13], 100%; in the data set on Mus musculus [14] it was 82%; in the data set on Mus musculus [15] it was 4%. In addition, in the data set with Mus musculus [16], the Activity amounted to 4%. Also, the inhibition result in the data set on Mus musculus [17] was “Dose-dependent effect”. For the same compound, the “inhibition (INH)” value in the data set with Mus musculus [18] is “Dose-dependent effect”. For the same compound, the AUC(0-inf) in [19] was 2.4 µM·h. This compound also showed a bioavailability in data set [20] of 15%. The outcome with Mus musculus [21] was Active.
